ChEMBL document CHEMBL4038323, “Discovery and Kinetic Profiling of 7-Aryl-1,2,4-triazolo[4,3-a]pyridines: Positive Allosteric Modulators of the Metabotropic Glutamate Receptor 2” (J Med Chem, 2017)

Key:
[1] = biological target: T1, Metabotropic glutamate receptor 2 (Homo sapiens, UniProt Q14416); assay: Displacement of [3H]JNJ-46281222 from human metabotropic glutamate receptor 2 expressed in CHOK1 cell membranes assessed as residence time measured every 30 sec for 120 mins by scintillation proximity assay
Outline: (§1)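 For the SPA competition association, CHO-K1_hmGlu2 membranes (20 µg) were pre-coupled 30 min to WGA SPA beads, then mixed with 6 nM [3H]JNJ-46281222, competitor and 1 mM glutamate. Counts were read every 30 s for 120 min at 28°C.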
Target sequence in this assay (Q14416 19-872 limits assumed): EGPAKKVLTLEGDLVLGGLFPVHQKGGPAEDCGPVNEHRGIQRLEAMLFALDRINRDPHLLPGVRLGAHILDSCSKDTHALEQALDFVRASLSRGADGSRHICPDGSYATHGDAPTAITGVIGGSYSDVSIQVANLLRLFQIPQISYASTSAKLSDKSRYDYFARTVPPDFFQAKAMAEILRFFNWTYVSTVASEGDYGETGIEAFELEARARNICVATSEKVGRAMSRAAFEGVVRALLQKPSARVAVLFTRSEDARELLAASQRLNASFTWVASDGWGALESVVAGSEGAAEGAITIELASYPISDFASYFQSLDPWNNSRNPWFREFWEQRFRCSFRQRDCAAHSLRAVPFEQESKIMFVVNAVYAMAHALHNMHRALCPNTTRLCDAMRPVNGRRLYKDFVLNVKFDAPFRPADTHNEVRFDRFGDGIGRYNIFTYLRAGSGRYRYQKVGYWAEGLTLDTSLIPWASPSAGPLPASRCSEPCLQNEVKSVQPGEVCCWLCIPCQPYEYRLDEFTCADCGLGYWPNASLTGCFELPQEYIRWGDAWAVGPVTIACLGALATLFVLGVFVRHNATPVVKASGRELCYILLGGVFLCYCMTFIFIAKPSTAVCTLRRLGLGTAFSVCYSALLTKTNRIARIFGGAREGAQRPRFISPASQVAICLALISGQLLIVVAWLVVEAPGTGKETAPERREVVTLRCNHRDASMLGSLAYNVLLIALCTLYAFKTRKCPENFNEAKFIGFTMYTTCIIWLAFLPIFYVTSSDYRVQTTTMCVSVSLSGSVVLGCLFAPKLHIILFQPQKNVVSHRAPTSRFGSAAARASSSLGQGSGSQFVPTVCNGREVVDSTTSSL

[2] = biological target: T1, Metabotropic glutamate receptor 2; assay: Displacement of [3H]JNJ-46281222 from human metabotropic glutamate receptor 2 expressed in CHOK1 cell membranes assessed as association rate constant measured every 30 sec for 120 mins by scintillation proximity assay; outline: as §1
Target sequence in this assay (Q14416 19-872 limits assumed): as above

[3] = biological target: T1, Metabotropic glutamate receptor 2; assay: Displacement of [3H]JNJ-46281222 from human metabotropic glutamate receptor 2 expressed in CHOK1 cell membranes assessed as dissociation rate constant measured every 30 sec for 120 mins by scintillation proximity assay; outline: as §1
Target sequence in this assay (Q14416 19-872 limits assumed): as above

[4] = biological target: T1, Metabotropic glutamate receptor 2; assay: Displacement of [3H]-JNJ46281222 from human metabotropic glutamate receptor 2 expressed in CHOK1 cell membranes after 60 mins by microbeta counting analysis
Target sequence in this assay (Q14416 whole entry): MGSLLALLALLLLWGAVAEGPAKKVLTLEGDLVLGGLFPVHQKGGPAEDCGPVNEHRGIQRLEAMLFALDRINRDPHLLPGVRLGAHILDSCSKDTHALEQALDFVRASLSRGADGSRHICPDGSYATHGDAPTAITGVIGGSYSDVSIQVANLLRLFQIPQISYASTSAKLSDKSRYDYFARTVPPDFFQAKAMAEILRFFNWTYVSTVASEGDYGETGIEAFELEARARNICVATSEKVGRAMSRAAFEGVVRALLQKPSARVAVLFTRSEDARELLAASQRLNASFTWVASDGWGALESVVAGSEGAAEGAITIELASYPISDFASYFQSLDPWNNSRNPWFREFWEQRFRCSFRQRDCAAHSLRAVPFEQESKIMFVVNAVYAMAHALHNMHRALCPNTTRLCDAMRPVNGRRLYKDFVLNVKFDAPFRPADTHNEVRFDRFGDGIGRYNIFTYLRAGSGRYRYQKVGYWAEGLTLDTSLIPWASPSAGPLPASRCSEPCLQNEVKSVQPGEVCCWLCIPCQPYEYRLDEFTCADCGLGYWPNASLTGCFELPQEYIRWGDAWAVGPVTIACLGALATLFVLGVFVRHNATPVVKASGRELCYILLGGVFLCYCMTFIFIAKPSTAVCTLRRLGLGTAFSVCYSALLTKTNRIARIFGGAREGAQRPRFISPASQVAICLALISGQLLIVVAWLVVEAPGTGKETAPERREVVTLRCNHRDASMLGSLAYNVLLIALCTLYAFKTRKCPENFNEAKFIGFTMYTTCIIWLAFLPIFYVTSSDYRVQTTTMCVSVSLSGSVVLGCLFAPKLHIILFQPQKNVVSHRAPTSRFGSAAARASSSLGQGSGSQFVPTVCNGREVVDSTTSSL

[5] = biological target: T1, Metabotropic glutamate receptor 2; assay: Positive allosteric modulation of human metabotropic glutamate receptor 2 expressed in CHOK1 cell membranes assessed as increase in glutamate-induced [35S]GTPgammaS binding preincubated for 30 mins followed by [35S]GTPgammaS addition measured after 30 mins by Topcount scintillation counting method; format: functional
Target sequence in this assay (Q14416 whole entry): as above

[6] = biological target: T1, Metabotropic glutamate receptor 2; assay: Binding affinity to human metabotropic glutamate receptor 2 expressed in CHOK1 cell membranes by scintillation proximity assay
Target sequence in this assay (Q14416 whole entry): as above

Cc1cc(-c2nc(CN3CCNCC3)no2)cc2c1C(=O)N(Cc1ccc(OC(F)(F)F)cc1)C2
TIME [1]: 0.13 h | K [2]: 2.1 ×10⁵ /M/min | K [3]: 0.128 min⁻¹

FC(F)(F)c1c(-c2ccc(CNC3CCOCC3)c(Cl)c2)ccn2c(CC3CC3)nnc12
Ki [4]: 61.7 nM | EC50 [5]: 631 nM | Kd [6]: 54 nM | TIME [1]: 0.183 h | K [2]: 1.7 ×10⁶ /M/min | K [3]: 0.091 min⁻¹

CCOCc1nnc2c(Cl)c(-c3ccc(Oc4ccc(C)nc4C)c(F)c3)ccn12
Ki [4]: 6.46 nM | EC50 [5]: 74.1 nM | Kd [6]: 25.2 nM | TIME [1]: 0.22 h | K [2]: 3 ×10⁶ /M/min | K [3]: 0.076 min⁻¹

Cc1ccc(Oc2ccc(-c3ccn4c(CC5CC5)nnc4c3Cl)cc2F)c(C)n1
Ki [4]: 1.95 nM | EC50 [5]: 40.7 nM | Kd [6]: 15.3 nM | TIME [1]: 0.172 h | K [2]: 6.3 ×10⁶ /M/min | K [3]: 0.097 min⁻¹

Cc1c(OCc2cccc(-c3ccc(C(=O)O)cc3)c2)cc2c(c1C)C(=O)C(C1CCCC1)C2 (configuration not stated)
TIME [1]: 0.193 h | K [2]: 4.6 ×10⁶ /M/min | K [3]: 0.086 min⁻¹

COc1ccc(CNc2ccc(-c3ccn4c(CC5CC5)nnc4c3Cl)cc2)cn1
Ki [4]: 7.41 nM | EC50 [5]: 151 nM | Kd [6]: 15.6 nM | TIME [1]: 0.172 h | K [2]: 6.2 ×10⁶ /M/min | K [3]: 0.097 min⁻¹

FC(F)(F)c1c(-c2ccc(NC3CC3)c(Cl)c2)ccn2c(CC3CC3)nnc12
Ki [4]: 2.24 nM | EC50 [5]: 7.76 nM | Kd [6]: 1.2 nM | TIME [1]: 0.188 h | K [2]: 7.7 ×10⁷ /M/min | K [3]: 0.088 min⁻¹

Fc1cc(-c2ccn3c(CC4CC4)nnc3c2Cl)ccc1Oc1ccnc(C2CC2)c1
Ki [4]: 53.7 nM | EC50 [5]: 87.1 nM | Kd [6]: 42.7 nM | TIME [1]: 0.228 h | K [2]: 1.7 ×10⁶ /M/min | K [3]: 0.073 min⁻¹

O[C@H]1CC[C@@H](Oc2ccc(-c3ccn4c(CC(F)(F)F)nnc4c3Cl)cc2Cl)CC1
Ki [4]: 32.4 nM | EC50 [5]: 97.7 nM | Kd [6]: 8.1 nM | TIME [1]: 0.295 h | K [2]: 6.9 ×10⁶ /M/min | K [3]: 0.056 min⁻¹

Fc1cc(-c2ccn3c(CC4CC4)nnc3c2C(F)(F)F)ccc1NC1CC1
Ki [4]: 3.63 nM | EC50 [5]: 30.2 nM | Kd [6]: 1.1 nM | TIME [1]: 0.198 h | K [2]: 7.7 ×10⁷ /M/min | K [3]: 0.086 min⁻¹

Cc1ccc(Oc2ccc(-c3ccn4c(CC5CC5)nnc4c3C)cc2Cl)c(C)n1
Ki [4]: 14.8 nM | EC50 [5]: 17.4 nM | Kd [6]: 17.4 nM | TIME [1]: 0.175 h | K [2]: 5.5 ×10⁶ /M/min | K [3]: 0.096 min⁻¹

CCOCc1nnc2c(C(F)(F)F)c(-c3ccc(Oc4ccc(C)nc4C)c(F)c3)ccn12
Ki [4]: 11.7 nM | EC50 [5]: 29.5 nM | Kd [6]: 2.1 nM | TIME [1]: 0.223 h | K [2]: 3.6 ×10⁷ /M/min | K [3]: 0.075 min⁻¹

O[C@H]1CC[C@H](Nc2ccc(-c3ccn4c(CC5CC5)nnc4c3Cl)cc2Cl)CC1
Ki [4]: 3.02 nM | EC50 [5]: 33.1 nM | Kd [6]: 12.7 nM | TIME [1]: 0.197 h | K [2]: 6.7 ×10⁶ /M/min | K [3]: 0.084 min⁻¹

Cc1ccc(Oc2ccc(-c3ccn4c(CC5CC5)nnc4c3C)cc2F)c(C)n1
Ki [4]: 21.9 nM | EC50 [5]: 77.6 nM | Kd [6]: 10 nM | TIME [1]: 0.193 h | K [2]: 8.6 ×10⁶ /M/min | K [3]: 0.086 min⁻¹

Cc1ccc(Oc2ccc(-c3ccn4c(CC(F)(F)F)nnc4c3Cl)cc2F)c(C)n1
Ki [4]: 7.94 nM | EC50 [5]: 29.5 nM | Kd [6]: 3.3 nM | TIME [1]: 0.175 h | K [2]: 2.9 ×10⁷ /M/min | K [3]: 0.096 min⁻¹

Clc1cc(-c2ccn3c(CC4CC4)nnc3c2Cl)ccc1OC1CCOCC1
Ki [4]: 22.9 nM | EC50 [5]: 224 nM | Kd [6]: 28.1 nM | TIME [1]: 0.182 h | K [2]: 3.3 ×10⁶ /M/min | K [3]: 0.092 min⁻¹

Cc1ccc(Oc2ccc(-c3ccn4c(CC5CC5)nnc4c3C(F)(F)F)cc2Cl)c(C)n1
Ki [4]: 1.51 nM | EC50 [5]: 2.88 nM | Kd [6]: 7.3 nM | TIME [1]: 0.378 h | K [2]: 6.1 ×10⁶ /M/min | K [3]: 0.044 min⁻¹

COc1ccc(CNc2ccc(-c3ccn4c(CC5CC5)nnc4c3C(F)(F)F)cc2F)cn1
Ki [4]: 2.04 nM | EC50 [5]: 5.89 nM | Kd [6]: 2.9 nM | TIME [1]: 0.378 h | K [2]: 1.5 ×10⁷ /M/min | K [3]: 0.044 min⁻¹

CC(C)Nc1ccc(-c2ccn3c(CC4CC4)nnc3c2C(F)(F)F)cc1F
Ki [4]: 8.91 nM | EC50 [5]: 93.3 nM | Kd [6]: 2.2 nM | TIME [1]: 0.167 h | K [2]: 4.6 ×10⁷ /M/min | K [3]: 0.1 min⁻¹

Cc1cc(Oc2ccc(-c3ccn4c(CC5CC5)nnc4c3C(F)(F)F)cc2F)ccn1
Ki [4]: 7.08 nM | EC50 [5]: 56.2 nM | Kd [6]: 9.2 nM | TIME [1]: 0.185 h | K [2]: 9.8 ×10⁶ /M/min | K [3]: 0.09 min⁻¹

O[C@H]1CC[C@H](Nc2ccc(-c3ccn4c(CC5CC5)nnc4c3C(F)(F)F)cc2Cl)CC1
TIME [1]: 0.513 h | K [2]: 1.1 ×10⁷ /M/min | K [3]: 0.033 min⁻¹

Cc1ccc(Oc2ccc(-c3ccn4c(CC5CC5)nnc4c3C(C)C)cc2F)c(C)n1
Ki [4]: 25.1 nM | EC50 [5]: 28.2 nM | Kd [6]: 10.7 nM | TIME [1]: 0.237 h | K [2]: 6.5 ×10⁶ /M/min | K [3]: 0.07 min⁻¹

Clc1cc(-c2ccn3c(CC4CC4)nnc3c2Cl)ccc1NC1CCOCC1
Ki [4]: 38.9 nM | EC50 [5]: 148 nM | Kd [6]: 19.5 nM | TIME [1]: 0.122 h | K [2]: 7 ×10⁶ /M/min | K [3]: 0.136 min⁻¹

COc1ccc(COc2ccc(-c3ccn4c(CC5CC5)nnc4c3C(F)(F)F)cc2)cn1
Ki [4]: 8.71 nM | EC50 [5]: 57.5 nM | Kd [6]: 8.7 nM | TIME [1]: 0.133 h | K [2]: 1.4 ×10⁷ /M/min | K [3]: 0.125 min⁻¹

Clc1cc(-c2ccn3c(CC4CC4)nnc3c2Cl)ccc1NC1CC1
Ki [4]: 6.76 nM | EC50 [5]: 29.5 nM | Kd [6]: 6.1 nM | TIME [1]: 0.198 h | K [2]: 1.4 ×10⁷ /M/min | K [3]: 0.084 min⁻¹

O[C@H]1CC[C@H](Oc2ccc(-c3ccn4c(CC(F)(F)F)nnc4c3Cl)cc2Cl)CC1
Ki [4]: 11.5 nM | EC50 [5]: 158 nM | Kd [6]: 16.6 nM | TIME [1]: 0.122 h | K [2]: 8.3 ×10⁶ /M/min | K [3]: 0.137 min⁻¹

CCc1cc(Oc2ccc(-c3ccn4c(CC5CC5)nnc4c3Cl)cc2F)ccn1
Ki [4]: 18.6 nM | EC50 [5]: 100 nM | Kd [6]: 23.3 nM | TIME [1]: 0.24 h | K [2]: 3 ×10⁶ /M/min | K [3]: 0.069 min⁻¹

CC(C)Nc1ccc(-c2ccn3c(CC4CC4)nnc3c2Cl)cc1F
Ki [4]: 61.7 nM | EC50 [5]: 224 nM | Kd [6]: 20.3 nM | TIME [1]: 0.165 h | K [2]: 5 ×10⁶ /M/min | K [3]: 0.101 min⁻¹

Cc1cc(Oc2ccc(-c3ccn4c(CC5CC5)nnc4c3Cl)cc2F)ccn1
Ki [4]: 63.1 nM | EC50 [5]: 251 nM | Kd [6]: 37.6 nM | TIME [1]: 0.173 h | K [2]: 2.6 ×10⁶ /M/min | K [3]: 0.096 min⁻¹

COc1ccc(COc2ccc(-c3ccn4c(CC5CC5)nnc4c3C(F)(F)F)cc2F)cn1
Ki [4]: 11.7 nM | EC50 [5]: 40.7 nM | Kd [6]: 16 nM | TIME [1]: 0.0967 h | K [2]: 1.1 ×10⁷ /M/min | K [3]: 0.173 min⁻¹

CC(C)Nc1ccc(-c2ccn3c(CC4CC4)nnc3c2C(F)(F)F)cc1Cl
Ki [4]: 3.89 nM | EC50 [5]: 17.4 nM | Kd [6]: 3.4 nM | TIME [1]: 0.137 h | K [2]: 3.6 ×10⁷ /M/min | K [3]: 0.121 min⁻¹

O[C@H]1CC[C@H](Oc2ccc(-c3ccn4c(CC5CC5)nnc4c3C(F)(F)F)cc2Cl)CC1
Ki [4]: 1.91 nM | EC50 [5]: 25.1 nM | Kd [6]: 3 nM | TIME [1]: 0.468 h | K [2]: 1.2 ×10⁷ /M/min | K [3]: 0.036 min⁻¹

Cc1cc(Oc2ccc(-c3ccn4c(CC5CC5)nnc4c3C(F)(F)F)cc2F)cc(C)n1
Ki [4]: 10 nM | EC50 [5]: 64.6 nM | Kd [6]: 11.5 nM | TIME [1]: 0.175 h | K [2]: 8.3 ×10⁶ /M/min | K [3]: 0.095 min⁻¹

O[C@H]1CC[C@@H](Nc2ccc(-c3ccn4c(CC5CC5)nnc4c3C(F)(F)F)cc2Cl)CC1
TIME [1]: 0.285 h | K [2]: 5.7 ×10⁶ /M/min | K [3]: 0.058 min⁻¹
